Source: ChEMBL document CHEMBL1129428 (J Med Chem, 1996)

Legend:
Mus musculus [1] = test: Anticonvulsant activity after intraperitoneal injection into mice by using MES screen test after 0.5 hr; format: functional
Mus musculus [2] = test: Anticonvulsant activity after intraperitoneal injection into mice measured in a maximal electroshock scree (MES) screen; format: functional
Mus musculus [3] = test: Anticonvulsant activity after intraperitoneal injection into mice by using scPTZ screen after 0.5 hr; format: functional
Mus musculus [4] = test: Toxicity after intraperitoneal injection into mice by using toxicity screen test after 0.5 hr; format: organism-based; details: in vivo, ip
Method in brief: (§1)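 Mice injected intraperitoneally at 30, 100 and 300 mg/kg and examined 0.5 and 4 h afterwards. Each entry is the minimum dose giving activity (MES protection, scPTZ protection, or rotorod failure for neurotoxicity) in half or more of the mice. Activity is called absent if nothing occurs at 300 mg/kg.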

Mus musculus [5] = test: Compound was tested for toxicity after intraperitoneal injection into mice by using toxicity screen test after 4 hr; format: organism-based; details: in vivo, ip; method in brief: as §1
Mus musculus [6] = test: Compound was tested for anticonvulsant activity after intraperitoneal injection into mice by using MES screen test after 2 hr; format: functional; details: ip
Method in brief: (§2)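 Quantitative intraperitoneal mouse testing in the MES, scPTZ or rotorod neurotoxicity screens at the peak time given for each compound (0.25–2 h). ED50 or TD50 reported in mg/kg with 95% CI and slope (SE).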

Mus musculus [7] = test: Compound was tested for anticonvulsant activity after intraperitoneal injection into mice by using scPTZ screen test after 2 hr; format: functional; details: ip; method in brief: as §2
[8] = Compound was tested for toxicity after intraperitoneal injection into mice by using neurotoxicity screen test after 2 hr; format: organism-based; details: mouse, in vivo, ip; method in brief: as §2
Rattus norvegicus [9] = test: Compound was tested for anticonvulsant activity after Oral Administration into Rats by using MES screen test after 4h,dose 12.5 mg/kg; number of rats out of four which were protected; format: functional
Method in brief: (§3)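 Rats received the compound orally. […] Rats were tested in the MES screen at 0.25, 0.5, 1, 2 and 4 h. Each value is the number of rats protected out of 4. The test followed NINDS procedures.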

Rattus norvegicus [10] = test: Compound was tested for anticonvulsant activity after Oral Administration into Rats by using MES screen test after 0.25h,dose 12.5 mg/kg; number of rats out of four which were protected; format: functional; method in brief: as §3
Rattus norvegicus [11] = test: Anticonvulsant activity after oral administration into rats; format: functional; design: concentration or dose not given beside the values
Rattus norvegicus [12] = test: Compound was tested for anticonvulsant activity after Oral Administration into Rats by using MES screen test after 1h,dose 12.5 mg/kg; number of rats out of four which were protected; format: functional; method in brief: as §3
Rattus norvegicus [13] = test: Compound was tested for anticonvulsant activity after Oral Administration into rat by using MES screen test after 4 hr; format: functional
Method in brief: (§4)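 Rats dosed orally, typically at 50 mg/kg first, then mostly 12.5 mg/kg (some compounds at 30 mg/kg), and tested by maximal electroshock. Four rats per compound, scored at 0.25, 0.5, 1, 2 and 4 h as the number of rats protected out of 4.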

[14] = Compound was tested for toxicity after oral administration in rat by using neurotoxicity screen test after 0.25-24 hr; format: organism-based; details: in vivo
Method in brief: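 Rat neurotoxicity after oral dosing, observed at 0.25, 0.5, 1, 2, 4, 6, 8 and 24 h (8 h omitted for one compound).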

Rattus norvegicus [15] = test: Compound was tested for anticonvulsant activity after Oral Administration into Rats by using MES screen test after 2h,dose 12.5 mg/kg; number of rats out of four which were protected; format: functional; method in brief: as §3
Mus musculus [16] = test: Compound was tested for anticonvulsant activity after intraperitoneal injection into mice by using MES screen test after 1 hr; format: functional; details: ip; method in brief: as §2
[17] = Compound was tested for toxicity after intraperitoneal injection into mice by using neurotoxicity screen test after 4 hr; format: organism-based; details: mouse, in vivo, ip; method in brief: as §1
Rattus norvegicus [18] = test: Compound was tested for anticonvulsant activity after Oral Administration into Rats by using MES screen test after 0.25h,dose 12.5 mg/kg; No activity was demonstarted; format: functional, organism-based; design: dose 12.5 mg/kg; method in brief: as §3
Rattus norvegicus [19] = test: Compound was tested for anticonvulsant activity after Oral Administration into rat by using MES screen test after 2 hr; format: functional; method in brief: as §4
[20] = Protection index = TD50/ED50; format: ADME; details: read-out: PI
Mus musculus [21] = test: Compound was tested for anticonvulsant activity after intraperitoneal injection into mice by using scPTZ screen test after 1 hr; format: functional; details: ip; method in brief: as §2
Rattus norvegicus [22] = test: Compound was tested for anticonvulsant activity after Oral Administration into Rats by using MES screen test after 4h,dose 12.50 mg/kg; number of rats out of four which were protected; format: functional; details: dose 12.5 mg/kg; method in brief: as §3
Rattus norvegicus [23] = test: Compound was tested for anticonvulsant activity after Oral Administration into Rats by using MES screen test after 0.5h,dose 12.5 mg/kg; No activity was demonstarted; format: functional, organism-based; design: dose 12.5 mg/kg; method in brief: as §3
Rattus norvegicus [24] = test: Compound was tested for anticonvulsant activity after Oral Administration into Rats by using MES screen test after 2h,dose 12.5 mg/kg; No activity was demonstarted; format: functional, organism-based; design: dose 12.5 mg/kg; method in brief: as §3
Mus musculus [25] = test: Anticonvulsant activity after intraperitoneal injection into mice by using scPTZ screen test after 4 hr; format: functional
Rattus norvegicus [26] = test: Compound was tested for anticonvulsant activity after Oral Administration into Rats by using MES screen test after 4h,dose 12.5 mg/kg; No activity was demonstarted; format: functional, organism-based; design: dose 12.5 mg/kg; method in brief: as §3
Rattus norvegicus [27] = test: Compound was tested for anticonvulsant activity after Oral Administration into Rats by using MES screen test after 1h,dose 12.5 mg/kg; No activity was demonstarted; format: functional, organism-based; design: dose 12.5 mg/kg; method in brief: as §3
Rattus norvegicus [28] = test: Compound was tested for anticonvulsant activity after Oral Administration into Rats by using MES screen test after 4h,dose 30 mg/kg; number of rats out of four which were protected; format: functional; method in brief: as §3
Rattus norvegicus [29] = test: Compound was tested for anticonvulsant activity after Oral Administration into Rats by using MES screen test after 0.25h,dose 30 mg/kg; No activity was demonstarted; format: functional, organism-based; design: dose 30 mg/kg; method in brief: as §3
Rattus norvegicus [30] = test: Compound was tested for anticonvulsant activity after Oral Administration into Rats by using MES screen test after 2h,dose 30 mg/kg; number of rats out of four which were protected; format: functional; method in brief: as §3
Rattus norvegicus [31] = test: Compound was tested for anticonvulsant activity after Oral Administration into Rats by using MES screen test after 0.5h,dose 30 mg/kg; No activity was demonstarted; format: functional, organism-based; design: dose 30 mg/kg; method in brief: as §3
Rattus norvegicus [32] = test: Compound was tested for anticonvulsant activity after Oral Administration into Rats by using MES screen test after 1h,dose 30 mg/kg; number of rats out of four which were protected; format: functional; method in brief: as §3
Mus musculus [33] = test: Compound was tested for anticonvulsant activity after intraperitoneal injection into mice by using MES screen test after 0.5 hr; format: functional; details: ip; method in brief: as §1
Mus musculus [34] = test: Compound was tested for anticonvulsant activity after intraperitoneal injection into mice by using scPTZ screen test after 0.5 hr; format: functional; details: ip; method in brief: as §1
[35] = Compound was tested for toxicity after intraperitoneal injection into mice by using neurotoxicity screen test after 1 hr; format: organism-based; details: mouse, in vivo, ip; method in brief: as §2
[36] = Protection index = TD50/ED50 (MES); details: mouse, in vivo; read-out: PI
Rattus norvegicus [37] = test: Compound was tested for anticonvulsant activity after Oral Administration into Rats by using MES screen test after 4h,dose 50 mg/kg; number of rats out of four which were protected; format: functional; method in brief: as §3
Rattus norvegicus [38] = test: Compound was tested for anticonvulsant activity after Oral Administration into Rats by using MES screen test after 2h,dose 50 mg/kg; number of rats out of four which were protected; format: functional; method in brief: as §3
Rattus norvegicus [39] = test: Compound was tested for anticonvulsant activity after Oral Administration into Rats by using MES screen test after 0.25h,dose 50 mg/kg; number of rats out of four which were protected; format: functional; method in brief: as §3
Rattus norvegicus [40] = test: Compound was tested for anticonvulsant activity after Oral Administration into Rats by using MES screen test after 0.5h,dose 50 mg/kg; number of rats out of four which were protected; format: functional; method in brief: as §3
Rattus norvegicus [41] = test: Compound was tested for anticonvulsant activity after Oral Administration into Rats by using MES screen test after 1h,dose 50 mg/kg; number of rats out of four which were protected; format: functional; method in brief: as §3

| SMILES | Dose (Mus musculus [1]) [mg/kg] | Dose (Mus musculus [2]) [mg/kg] | Dose (Mus musculus [3]) [mg/kg] | Dose (Mus musculus [4]) [mg/kg] | Dose (Mus musculus [5]) [mg/kg] | TD50 at 2 h [8] [mg/kg] | Activity (Rattus norvegicus [9]) | Activity (Rattus norvegicus [11]) | Activity (Rattus norvegicus [12]) | Activity (Rattus norvegicus [15]) | Activity (Rattus norvegicus [18]) | Activity (Rattus norvegicus [23]) | other results |
| --- | --- | --- | --- | --- | --- | --- | --- | --- | --- | --- | --- | --- | --- |
| C/C(=N/NC(N)=O)c1ccc(Oc2ccc(Br)cc2)cc1 | 30 | 30 | 300 | 300 | 100 | 104 | 4 | 3 | 4 | 4 | – | – | ED50 (Mus musculus [6]): 12.5 mg/kg; ED50 (Mus musculus [7]): > 110 mg/kg; Activity (Rattus norvegicus [10]): 1; ED50 (Rattus norvegicus [13]): 1.52 mg/kg; TD50 [14]: > 500 mg/kg |
| CCCc1ccc(Oc2ccc(/C=N/NC(N)=O)cc2)cc1 | 100 | 100 | 300 | – | 300 | – | 2 | 1 | 2 | 4 | No activity | – | ED50 (Mus musculus [16]): 11 mg/kg; TD50 at 4 h [17]: 243 mg/kg; ED50 (Rattus norvegicus [19]): 2.63 mg/kg; TD50 [14]: > 500 mg/kg; selectivity ratio [20]: 3.05; ED50 (Mus musculus [21]): 79.6 mg/kg |
| Cc1cccc(Oc2ccc(/C=N/NC(N)=O)cc2)c1C | – | 100 | – | – | – | – | – | – | 1 | – | No activity | No activity | Activity (Rattus norvegicus [22]): 1; Activity (Rattus norvegicus [24]): No activity |
| N=C(N)N/N=C/c1ccc(Sc2ccc(F)cc2)cc1 | 300 | – | 30 | 100 | 100 | – | – | – | – | 1 | No activity | No activity | Dose (Mus musculus [25]): 30 mg/kg; Activity (Rattus norvegicus [26]): No activity; Activity (Rattus norvegicus [27]): No activity |
| NC(=O)N/N=C\c1ccccc1Oc1ccc(F)cc1 | – | – | – | – | – | – | – | – | – | – | – | – | Activity (Rattus norvegicus [28]): 1; Activity (Rattus norvegicus [29]): No activity; Activity (Rattus norvegicus [30]): 2; Activity (Rattus norvegicus [31]): No activity; Activity (Rattus norvegicus [32]): 1 |
| NC(=O)N/N=C\c1ccc(OS(=O)(=O)c2ccccc2)cc1 | 30 | 30 | 30 | 300 | 300 | – | 3 | 2 | 2 | 4 | – | – | ED50 (Mus musculus [33]): 25.3 mg/kg; ED50 (Mus musculus [34]): > 100 mg/kg; TD50 at 1 h [35]: 113 mg/kg; Activity (Rattus norvegicus [10]): 1; selectivity ratio [36]: 4.47 |
| CC/C(=N/NC(N)=O)c1ccccc1Oc1ccc(F)cc1 | – | – | – | – | 300 | – | – | – | – | – | No activity | No activity | Activity (Rattus norvegicus [26]): No activity; Activity (Rattus norvegicus [27]): No activity; Activity (Rattus norvegicus [24]): No activity |
| CC/C(=N/NC(N)=O)c1ccc(Sc2ccc(F)cc2)cc1 | 30 | 100 | – | 100 | 100 | – | – | – | – | – | – | – | Activity (Rattus norvegicus [28]): 3; Activity (Rattus norvegicus [29]): No activity; Activity (Rattus norvegicus [30]): 3; Activity (Rattus norvegicus [31]): No activity; Activity (Rattus norvegicus [32]): 2 |
| NC(=O)N/N=C/c1ccc(Sc2ccc(Br)cc2)cc1 | 100 | 30 | – | – | 300 | 123 | 4 | 1 | 3 | 4 | No activity | – | Dose (Mus musculus [25]): 300 mg/kg; ED50 (Mus musculus [6]): 24.4 mg/kg; ED50 (Mus musculus [7]): > 200 mg/kg; selectivity ratio [36]: 5.03 |
| NC(=O)N/N=C/c1ccc(Oc2ccccc2F)cc1 | 100 | 300 | 300 | – | – | 170 | – | – | – | – | – | – | ED50 (Mus musculus [33]): 20.7 mg/kg; ED50 (Mus musculus [34]): > 220 mg/kg; Activity (Rattus norvegicus [37]): 4; Activity (Rattus norvegicus [38]): 4; Activity (Rattus norvegicus [39]): 2; Activity (Rattus norvegicus [40]): 4; Activity (Rattus norvegicus [41]): 4 |
